The sample as a whole holds a higher share of hits than the screen did.
XBP1 UPR activ = activators of adaptive arm of unfolded protein response (XBP1) | CHO-XBP1 luciferase reporter, IRE1-XBP1 UPR activation, luminescence; percent of tunicamycin response, DMSO as zero | AID 463104 | actives 0.33% (n = 330,000) | activation, % at 20 µM;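 active = versus positive control, 20 µM dose yields 30% or more activation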
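assay system = CHO-XBP1 luciferase reporter cells | amount = 1000 cells/well | buffer or medium = F12 plus 10% FBS | compound dosing = single point, 20 µM final compound, 1% DMSO | incubation = 16-18 h cell attachment at 37 °C, then 6 h compound exposure | detection = Steady-Glo luminescence read | controls = tunicamycin 10 µg/mL and vehicle-only wells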
CHOP inhibitor = CHOP inhibition in unfolded protein response | CHO-K1 CHOP-promoter luciferase, tunicamycin-induced, 15-18 h | inhibition, % at 10 µM | actives 3.8% (n = 220,000) | AID 2732;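 active = compounds that reduced the stress-induced luciferase reporter signal by more than about 70% of percent inhibition, limit read from the data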
CHOP UPR activ = activators of apoptotic arm of unfolded protein response (CHOP); CHO-CHOP luciferase reporter, UPR activation, luminescence; percent of tunicamycin response over DMSO baseline; activation, % at 10 µM; actives 0.34% (n = 330,000);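 active = at 10 µM dose, activation of 40% or more, normalized to positive control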
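Assay system: CHO-CHOP cells, stable luciferase reporter of PERK-eIF2a-CHOP signalling / Buffer or medium: F12 plus 10% serum / Compound dosing: one dose, 10 µM in 0.5% DMSO / Times: 6 h compound treatment, 37 °C / Technique: luciferase luminescence / Read-out: % reporter activation, DMSO baseline versus tunicamycin full activation / Benchmarks: tunicamycin and DMSO controls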
UCH37 inh = blocks the human deubiquitinase UCH37; actives 0.33% (n = 330,000); Q9Y5K5; AID 588478; purified proteasome/UCH37, Ub-AMC cleavage fluorescence; inhibition, % (test concentration not listed);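 active = mean inhibition over replicate wells above about 20%, limit read from the data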
Target sequence (Q9Y5K5 whole entry, looked up): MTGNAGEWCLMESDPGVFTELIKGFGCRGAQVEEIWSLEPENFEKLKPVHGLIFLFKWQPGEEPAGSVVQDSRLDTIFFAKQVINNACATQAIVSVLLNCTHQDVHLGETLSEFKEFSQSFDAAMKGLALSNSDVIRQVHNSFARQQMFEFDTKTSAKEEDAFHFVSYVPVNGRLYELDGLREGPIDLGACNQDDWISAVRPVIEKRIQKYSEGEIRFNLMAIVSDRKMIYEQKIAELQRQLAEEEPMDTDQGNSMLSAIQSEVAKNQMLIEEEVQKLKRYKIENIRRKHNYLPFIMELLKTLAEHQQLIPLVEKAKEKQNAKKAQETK
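Reagent: Ub-AMC substrate; assay system: Proteasome-associated human UCH37 deubiquitinase; controls: no-proteasome and no-compound wells; read-out: % inhibition of Ub-AMC cleavage fluorescence; timing: 30 min preincubation with enzyme, 25 min cleavage at room temperature; signal: AMC fluorescence from Ub-AMC cleavage, excitation 355 nm, emission 460 nm; buffer or medium: Tris-HCl pH 7.4 plus ovalbumin, ATP-MgCl2, DTT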
Fh CTSL1 inh = counter-screen for PFM18AAP inhibitors: inhibitors of F. hepatica cathepsin L1; AID 1906; actives 0.49% (n = 300,000); recombinant F. hepatica cathepsin L1, Z-Leu-Arg-MCA fluorescence; inhibition, % at 5.96 µM;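 active = inhibition above the mean of all tested compounds plus 3 SD, set per screening campaign, cut at about 17% in these data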
A number is an active result; – = inactive; · = no result given.

SMILES | XBP1 UPR activ | CHOP inhibitor | CHOP UPR activ | UCH37 inh | Fh CTSL1 inh
COC(=O)c1ccc(COc2ccccc2C=NNS(=O)(=O)c2ccc(C)cc2)cc1 | · | · | · | – | ·
COC(=O)c1ccc(C=NN2CCN(Cc3ccc(C)cc3C)CC2)cc1 | · | · | · | – | ·
O=C(Cn1nc(-c2ccccc2)ccc1=O)Nc1ccc(NC(=O)c2ccccn2)cc1 | – | 94 | – | – | –
COc1cccc(NC(=O)Nc2ccc(C(C)(C)C)cc2)c1 | – | 92.9 | – | – | ·
O=C(O)COc1ccccc1C=NNC(=O)CSc1nc2ccccc2n1Cc1ccccc1 | · | · | · | – | ·
O=C(N[C@@H](Cc1ccccc1)C(=O)CCl)OCc1ccccc1 | – | – | 158 | – | 69
Cc1ccc(NC2=C(Cl)C(=O)c3ccccc3C2=O)cc1 | · | – | · | – | –
Cc1cc([N+](=O)[O-])nn1CCCC(=O)Nc1cc(Oc2ccc(F)cc2)cc([N+](=O)[O-])c1 | – | 70.2 | – | – | –
Cc1cc2c(s1)c1cnn(CC(=O)NCCc3ccccc3)c(=O)c1n2C | – | 87 | – | – | –
O=C1NC(=S)SC1=Cc1ccccc1Cl | · | · | · | – | ·
Cn1c(-c2c(N)n(-c3ccccc3)c3nc4ccccc4nc23)nc2ccccc21 | · | 74 | · | – | –
CC(C)NC(=O)NC(=O)CSc1ncc(C(F)(F)F)cc1Cl | – | – | – | – | –
CC(C)(C)c1csc(NC(=O)Nc2ccccc2)n1 | – | 76 | – | – | –
COCC(C)NC(=O)CCS(=O)(=O)c1nc(-c2ccc(OC)cc2)cc(C(F)(F)F)n1 (stereo unspecified) | – | – | – | – | –
CC(C)C(=O)Nc1ccc(C(=O)N/N=C/c2cc(Br)cc(Br)c2O)cc1 | – | – | – | · | –
CCOC(=O)Oc1ccc2oc(C)c(C(=O)OCCOC)c2c1 | – | – | – | – | –
CC(C)(C)c1cc(C(=O)NN=Cc2ccccc2O)n(-c2ccccc2)n1 | · | · | · | – | ·
CC(C)(C)c1ccc(-c2nc(-c3ccncc3)no2)cc1 | – | 82 | – | – | –
CC(=O)C(Cl)C(=O)Nc1ccccc1 (stereo unspecified) | · | 83 | · | – | ·
O=C1NC(=Nc2ccc3ccccc3c2)S/C1=C/c1ccco1 | – | 85.5 | – | – | –
COc1ccc(OCC(=O)Nc2ccccc2-c2ccccc2)cc1 | – | – | – | – | –
CC(CCc1ccc2c(c1)OCO2)=N/N=C1/NC(=O)CC(C(=O)Nc2ccc(Cl)cc2)S1 (stereo unspecified) | · | · | · | – | ·
COc1ccc(C=NNC(=O)CN2CCS(=O)(=O)CC2)cc1 | · | · | · | – | ·
COC(=O)NN=C(C)c1ccc(-n2ccnc2)cc1 | · | · | · | – | ·
Cc1ccc(NC(=O)CSc2nn(-c3ccccc3)c(=S)s2)cc1S(=O)(=O)N(C)C | – | 76 | – | – | –
SMILES | XBP1 UPR activ | CHOP inhibitor | CHOP UPR activ | UCH37 inh | Fh CTSL1 inh
Cc1ccc(C=NNC(=O)CN(Cc2ccccc2)S(=O)(=O)c2ccc3c(c2)OCCO3)cc1 | · | · | · | – | ·
Nc1nonc1-n1nnc(C(=O)NN=Cc2ccccc2F)c1CN1CCc2ccccc21 | · | · | · | – | ·
Cc1ccccc1OCCOc1ccc([N+](=O)[O-])cc1C=Nn1cnnc1 | · | · | · | – | ·
Cc1ccc(-c2[nH]c3ccccc3c2C(C[N+](=O)[O-])c2ccco2)cc1 (stereo unspecified) | – | 88.7 | – | – | –
Cc1ccc(NC(=O)CCC(=O)NN=C/C=C/c2ccccc2)cc1 | · | · | · | – | ·
CCOc1cc(/C=N\NC(=O)Cn2nc([N+](=O)[O-])cc2C)ccc1OCc1cccc2ccccc12 | – | 88.4 | – | · | –
CN(C)CCNC(=O)c1cc2c(s1)-c1ccccc1OC2 | – | – | – | – | –
CC(C)C[C@H](N)c1nnc(S(=O)(=O)Cc2cccc(F)c2)o1 | – | – | – | – | 72
N#Cc1c(-c2ccc(Br)cc2)cc(-c2cccnc2)nc1N | – | – | – | – | –
Cc1cc(Cl)c(OCCCSc2nc(C)cc(=O)[nH]2)c(Br)c1 | – | 86 | – | – | –
C/C(C=Nn1c(COc2ccccc2)n[nH]c1=S)=C\c1ccco1 | · | · | · | – | ·
O=C(NCCN1C(=O)S/C(=C\c2ccc(Cl)c(Cl)c2)C1=O)c1ccc2c(c1)C(=O)N(Cc1ccncc1)C2=O | – | 88 | – | · | –
CN(C)CCCN(C(=O)c1ccc2c(c1)CCCC2)c1nc2ccc(Cl)cc2s1 | – | 90 | – | – | –
O=[N+]([O-])c1cccc(S(=O)(=O)Nc2nc3ccccc3nc2Nc2cccc(S(=O)(=O)N3CCCCC3)c2)c1 | · | 82 | · | – | ·
